Data as given in ChEMBL document CHEMBL4334446, “Evaluating the effects of fluorine on biological properties and metabolic stability of some antitubulin 3-substituted 7-phenyl-pyrroloquinolinones” (Eur J Med Chem, 2019).
Calls of active or inactive are those of the source. No cut-off for these calls is given here.

Experiments:
MDA-MB-231 = assay: Growth inhibition of human MDA-MB-231 cells incubated for 72 hrs by MTT assay; format: functional; settings: MDA-MB-231, 72 h
MDA-MB-468 = assay: Growth inhibition of human MDA-MB-468 cells incubated for 72 hrs by MTT assay; format: functional; settings: MDA-MB-468, 72 h
A2058 [1] = assay: Growth inhibition of human A2058 cells incubated for 72 hrs by MTT assay; format: functional; settings: A2058, 72 h
A-375 = assay: Induction of cell cycle arrest in human A375 cells assessed as accumulation of cells at G2/M phase at 50 to 100 nM incubated for 24 hrs by PI staining based flow cytometric analysis; format: functional
Outline: (§1)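 A375 and A2058 melanoma cells were treated 24 h. Cells were fixed in ice-cold 70% ethanol, then given lysis buffer with RNase A and 0.1% Triton X-100 and stained with PI. Phase distribution came from flow cytometric DNA histograms. Mean ± SEM of two independent experiments.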

A2058 [2] = assay: Induction of cell cycle arrest in human A2058 cells assessed as accumulation of cells at G2/M phase at 50 to 100 nM incubated for 24 hrs by PI staining based flow cytometric analysis; format: functional; outline: as §1
A2058 [3] = assay: Induction of cell cycle arrest in human A2058 cells assessed as reduction in cell population at S phase at 50 to 100 nM incubated for 24 hrs by PI staining based flow cytometric analysis; format: functional; outline: as §1
HeLa [4] = assay: Cell cycle arrest in human HeLa cells assessed as disappearance in cdc25c protein expression at 50 to 100 nM incubated for 48 hrs by western blot analysis; format: functional, cell-based
Outline: (§2)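 HeLa cells were exposed for set times, including 24 and 48 h, then washed in cold PBS and lysed on ice for 30 min. Lysates were cleared at 15000 × g at 4 °C. 10 µg protein was run by SDS-PAGE and transferred to PVDF. Blots were probed 2 h at room temperature with primary antibodies, then peroxidase secondary antibodies, and detected by ECL. Membranes were reprobed for actin as loading control.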

HeLa [5] = assay: Induction of apoptosis in human HeLa cells at 50 nM incubated for 24 to 48 hrs by annexin-V FITC and PI staining based flow cytometric analysis; format: functional, cell-based
Outline: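 HeLa cells were treated 24 or 48 h, then harvested and double-stained with annexin-V-FITC and PI for flow cytometry. Populations were separated as live, early apoptotic, late apoptotic and necrotic. Mean ± SEM of three independent experiments.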

HeLa [6] = assay: Induction of ROS generation in human HeLa cells at 100 nM incubated for 12 to 24 hrs by H2DCFDA staining based flow cytometric analysis; format: functional, cell-based
Outline: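 HeLa cells were treated 6, 12, 24 and 48 h, then stained with H2-DCFDA. ROS fluorescence was read by flow cytometry. Mean ± SEM of three independent experiments.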

HeLa [7] = assay: Induction of apoptosis in human HeLa cells assessed as decrease in Mcl1 protein expression at 50 to 100 nM incubated upto 48 hrs by western blot analysis; format: functional, cell-based; settings: 10 to 100 nM, in the assay text read “10 to 100 nM” for “50 to 100 nM”; outline: as §2
HeLa [8] = assay: Induction of apoptosis in human HeLa cells assessed as increase in H2AX expression at 50 to 100 nM incubated upto 48 hrs by western blot analysis; format: functional, cell-based; outline: as §2
B16-BL6 = assay: Antitumour activity against mouse B16-BL6 cells allografted in C57BL/6 mouse assessed as reduction in tumor mass at 7.5 mg/kg, ip administrated every other day relative to control; format: functional
Outline: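 Male C57BL/6 mice (six weeks old) got 2.5×10^5 BL6-B16 murine melanoma cells s.c. in the dorsolateral flank, in PBS. Once tumors were measurable (about 100 mm³), mice were randomized and given drug i.p. every other day in 50 µL DMSO. Vehicle (DMSO) group served as control. Tumor volume = (D × d²)/2; tumor weight taken at end. 5 animals per group, mean ± SEM.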

[9] = Toxicity in C57BL/6 mouse allografted with mouse B16-BL6 cells assessed as change in body weight at 3 to 7.5 mg/kg, ip administrated every other day; format: organism-based; settings: in vivo
Outline: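 Male six-week-old C57BL/6 mice were given BL6-B16 murine melanoma cells subcutaneously in the dorsolateral flank in PBS. Once tumours reached about 100 mm³, mice were randomised and dosed intraperitoneally every other day with 3.0 or 7.5 mg/kg in DMSO, or vehicle alone. Body weight change was followed; 5 animals per group, mean ± SEM.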

[10] = Metabolic stability in human liver microsomes at 10 uM incubated for 60 mins in absence of NADPH by HPLC analysis; format: ADME, Microsome; settings: 1 h
Outline: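 Compound at 10 μM final was incubated at 37 °C with pooled mixed-gender HLMs (1 mg/mL) in 0.1 M KH₂PO₄ pH 7.4, NADPH omitted, for 0 or 60 min. Reaction was started by adding microsomes after 3-min equilibration and stopped with ice-cold acetonitrile. Supernatant was analysed by HPLC-fluorescence. Percent remaining at 60 min is relative to 0 min; mean ± SD, n = 3.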

[11] = Metabolic stability in human liver microsomes assessed as retention time of the parent compound at 10 uM incubated for 60 mins in presence of NADPH by HPLC analysis; format: ADME, Microsome; settings: 1 h
Outline: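 Compound (10 µM) was incubated with pooled mixed-gender HLMs (0.5 mg protein/mL), 1 mM NADPH and 0.1 M KH2PO4 pH 7.4 for 60 min at 37 °C, aerobic. The reaction was started with microsomes and stopped with ice-cold acetonitrile; controls lacked NADPH. The supernatant went to C8 HPLC with fluorescence detection (ex 344, em 493 nm). Collected peaks were analyzed by ESI+ mass spectrometry.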

[12] = Metabolic stability in human liver microsomes at 10 uM incubated for 60 mins in presence of NADPH by ESI-MS analysis; format: ADME, Microsome; settings: 1 h

Row | Structure (SMILES) | GI50 (MDA-MB-231) [nM] | GI50 (MDA-MB-468) [nM] | GI50 (A2058 [1]) [nM] | Activity (A-375) | Activity (A2058 [2]) | Activity (A2058 [3]) | inhibition (HeLa [4]) | Activity (HeLa [5]) | Activity (HeLa [6]) | Activity (HeLa [7]) | Activity (HeLa [8]) | inhibition in vivo at 7.5 mg/kg (B16-BL6) [%] | Activity [9] | Stability [10] | Retention_time [11] [min] | Drug metabolism [12]
1 | CCn1ccc2c3c(=O)cc(-c4ccccc4F)[nH]c3ccc21 | 164 | 22.3 | 4.8 | Active | Active | Active | Active | Active | Active | Active | Active | 60 | Non-Toxic |  |  | 
2 | CCn1ccc2c3c(=O)cc(-c4ccccc4)[nH]c3ccc21 |  |  |  |  |  |  |  |  |  |  |  |  |  | Stable | 12.9 | Metabolite_Detected
